# Reference: ChEMBL document CHEMBL3407388, “Synthesis, anticancer activity and molecular docking studies on a series of heterocyclic trans-cyanocombretastatin analogues as antitubulin agents” (2015)
# Assays:
# Format in all cases: functional
# CAKI-1 = assay: Cytotoxicity against human Caki1 cells assessed as growth inhibition after 48 hrs by SRB assay; conditions: CAKI-1, 48 h
# Method in brief: (§1)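 NCI 60-cell panel; compounds passing a single-dose screen (10−5 M, 48 h) were tested at five 10-fold dilutions (10−4 to 10−8 M) with 48 h drug exposure. GI50 is the molar concentration giving 50% reduction in net cell growth relative to cell numbers on day 0.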
# HL-60(TB) = assay: Cytotoxicity against human HL-60(TB) cells assessed as growth inhibition after 48 hrs by SRB assay; conditions: HL-60, 48 h
# Method in brief: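 NCI 60-cell panel, leukemia subpanel. Five-dose screen at 10-fold dilutions from 10−4 to 10−8 M with 48 h drug exposure. GI50 is the molar concentration giving 50% reduction in net cell growth compared with cell numbers on day 0.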
# RXF 393 = assay: Cytotoxicity against human RXF393 cells assessed as growth inhibition after 48 hrs by SRB assay; conditions: RXF 393, 48 h; method in brief: as §1
# [1] = Cytotoxicity against human OVCAR3 cells assessed as growth inhibition after 48 hrs by SRB assay; conditions: OVCAR-3, 48 h; method in brief: as §1
# COLO 205 = assay: Cytotoxicity against human COLO205 cells assessed as growth inhibition after 48 hrs by SRB assay; conditions: COLO 205, 48 h; method in brief: as §1
# K562 = assay: Cytotoxicity against human K562 cells assessed as growth inhibition after 48 hrs by SRB assay; conditions: K562, 48 h; method in brief: as §1
# TK-10 = assay: Cytotoxicity against human TK10 cells assessed as growth inhibition after 48 hrs by SRB assay; conditions: TK-10, 48 h
# RPMI-8226 = assay: Cytotoxicity against human RPMI8226 cells assessed as growth inhibition after 48 hrs by SRB assay; conditions: RPMI-8226, 48 h; method in brief: as §1
# KM12 = assay: Cytotoxicity against human KM12 cells assessed as growth inhibition after 48 hrs by SRB assay; conditions: KM12, 48 h; method in brief: as §1
# NCI-H460 = assay: Cytotoxicity against human NCI-H460 cells assessed as growth inhibition after 48 hrs by SRB assay; conditions: NCI-H460, 48 h; method in brief: as §1
# [2] = Cytotoxicity against human NCI-ADR-RES cells assessed as growth inhibition after 48 hrs by SRB assay; method in brief: as §1
# [3] = Cytotoxicity against human Hs578T cells assessed as growth inhibition after 48 hrs by SRB assay; conditions: Hs-578T; method in brief: as §1
# SW-620 = assay: Cytotoxicity against human SW620 cells assessed as growth inhibition after 48 hrs by SRB assay; conditions: SW-620, 48 h
# [4] = Cytotoxicity against human UO31 cells assessed as growth inhibition after 48 hrs by SRB assay; conditions: UO-31, 48 h
# A498 = assay: Cytotoxicity against human A498 cells assessed as growth inhibition after 48 hrs by SRB assay; conditions: A498, 48 h; method in brief: as §1
# [5] = Cytotoxicity against human HCT15 cells assessed as growth inhibition after 48 hrs by SRB assay; conditions: HCT-15, 48 h; method in brief: as §1
# U-251 = assay: Cytotoxicity against human U251 cells assessed as growth inhibition after 48 hrs by SRB assay; conditions: U-251, 48 h
# [6] = Cytotoxicity against human OVCAR5 cells assessed as growth inhibition after 48 hrs by SRB assay; conditions: OVCAR-5, 48 h; method in brief: as §1
# SNB-19 = assay: Cytotoxicity against human SNB19 cells assessed as growth inhibition after 48 hrs by SRB assay; conditions: SNB-19, 48 h; method in brief: as §1
# MDA-MB-435 = assay: Cytotoxicity against human MDA-MB-435 cells assessed as growth inhibition after 48 hrs by SRB assay; conditions: MDA-MB-435, 48 h; method in brief: as §1
# SF-268 = assay: Cytotoxicity against human SF268 cells assessed as growth inhibition after 48 hrs by SRB assay; conditions: SF-268, 48 h; method in brief: as §1
# [7] = Cytotoxicity against human OVCAR4 cells assessed as growth inhibition after 48 hrs by SRB assay; conditions: OVCAR-4, 48 h; method in brief: as §1
# IGROV-1 = assay: Cytotoxicity against human IGROV1 cells assessed as growth inhibition after 48 hrs by SRB assay; conditions: IGROV-1, 48 h; method in brief: as §1
# SN12C = assay: Cytotoxicity against human SN12C cells assessed as growth inhibition after 48 hrs by SRB assay; method in brief: as §1
# SF-295 = assay: Cytotoxicity against human SF295 cells assessed as growth inhibition after 48 hrs by SRB assay; conditions: SF-295, 48 h; method in brief: as §1
# MDA-MB-231 = assay: Cytotoxicity against human MDA-MB-231 cells assessed as growth inhibition after 48 hrs by SRB assay; conditions: MDA-MB-231, 48 h; method in brief: as §1
# LOX IMVI = assay: Cytotoxicity against human LOXIMVI cells assessed as growth inhibition after 48 hrs by SRB assay; method in brief: as §1
# NCI-H226 = assay: Cytotoxicity against human NCI-H226 cells assessed as growth inhibition after 48 hrs by SRB assay; conditions: NCI-H226, 48 h; method in brief: as §1
# BT-549 = assay: Cytotoxicity against human BT549 cells assessed as growth inhibition after 48 hrs by SRB assay; conditions: BT-549, 48 h; method in brief: as §1
# 786-0 = assay: Cytotoxicity against human 786-0 cells assessed as growth inhibition after 48 hrs by SRB assay; conditions: 786-0, 48 h; method in brief: as §1
# [8] = Cytotoxicity against human OVCAR8 cells assessed as growth inhibition after 48 hrs by SRB assay; conditions: OVCAR-8, 48 h; method in brief: as §1
# HCC 2998 = assay: Cytotoxicity against human HCC2998 cells assessed as growth inhibition after 48 hrs by SRB assay; conditions: HCC 2998, 48 h; method in brief: as §1
# SK-OV-3 = assay: Cytotoxicity against human SKOV3 cells assessed as growth inhibition after 48 hrs by SRB assay; conditions: SK-OV-3, 48 h; method in brief: as §1
# M14 = assay: Cytotoxicity against human M14 cells assessed as growth inhibition after 48 hrs by SRB assay; conditions: M14, 48 h; method in brief: as §1
# NCI-H23 = assay: Cytotoxicity against human NCI-H23 cells assessed as growth inhibition after 48 hrs by SRB assay; conditions: NCI-H23, 48 h; method in brief: as §1
# HT-29 = assay: Cytotoxicity against human HT-29 cells assessed as growth inhibition after 48 hrs by SRB assay; conditions: HT-29, 48 h; method in brief: as §1
# SF-539 = assay: Cytotoxicity against human SF539 cells assessed as growth inhibition after 48 hrs by SRB assay; conditions: SF-539, 48 h; method in brief: as §1
# MCF7 = assay: Cytotoxicity against human MCF7 cells assessed as growth inhibition after 48 hrs by SRB assay; conditions: MCF7, 48 h; method in brief: as §1
# [9] = Cytotoxicity against human UACC62 cells assessed as growth inhibition after 48 hrs by SRB assay; conditions: UACC-62, 48 h
# [10] = Cytotoxicity against human PC3 cells assessed as growth inhibition after 48 hrs by SRB assay; conditions: PC-3, 48 h; method in brief: as §1
# MOLT-4 = assay: Cytotoxicity against human MOLT4 cells assessed as growth inhibition after 48 hrs by SRB assay; conditions: MOLT-4, 48 h; method in brief: as §1
# SK-MEL-5 = assay: Cytotoxicity against human SK-MEL-5 cells assessed as growth inhibition after 48 hrs by SRB assay; conditions: SK-MEL-5, 48 h; method in brief: as §1
# DU-145 = assay: Cytotoxicity against human DU145 cells assessed as growth inhibition after 48 hrs by SRB assay; conditions: DU-145, 48 h; method in brief: as §1
smiles,measurement,setting,value
COc1cc(OC)cc(/C(C#N)=C/c2c[nH]c3ccccc23)c1,GI50,CAKI-1,35 nM
same,GI50,HL-60(TB),31 nM
same,GI50,RXF 393,83 nM
same,GI50,[1],31 nM
same,GI50,COLO 205,47 nM
same,GI50,K562,43 nM
same,GI50,TK-10,10300 nM
same,GI50,RPMI-8226,65 nM
same,GI50,KM12,40 nM
same,GI50,NCI-H460,39 nM
same,GI50,[2],33 nM
same,GI50,[3],611 nM
same,GI50,SW-620,44 nM
same,GI50,[4],663 nM
same,GI50,A498,35 nM
same,GI50,[5],53 nM
same,GI50,U-251,45 nM
same,GI50,[6],197 nM
same,GI50,SNB-19,62 nM
same,GI50,MDA-MB-435,20 nM
same,GI50,SF-268,78 nM
same,GI50,[7],3520 nM
same,GI50,IGROV-1,347 nM
same,GI50,SN12C,77 nM
same,GI50,SF-295,45 nM
same,GI50,MDA-MB-231,644 nM
same,GI50,LOX IMVI,78 nM
same,GI50,NCI-H226,8180 nM
same,GI50,BT-549,49 nM
same,GI50,786-0,77 nM
same,GI50,[8],103 nM
same,GI50,HCC 2998,207 nM
same,GI50,SK-OV-3,117 nM
same,GI50,M14,42 nM
same,GI50,NCI-H23,256 nM
same,GI50,HT-29,38 nM
same,GI50,SF-539,52 nM
same,GI50,MCF7,41 nM
same,GI50,[9],49 nM
same,GI50,[10],75 nM
same,GI50,MOLT-4,49 nM
same,GI50,SK-MEL-5,48 nM
same,GI50,DU-145,130 nM
COc1ccc2[nH]cc(/C=C(\C#N)c3cc(OC)c(OC)c(OC)c3)c2c1,GI50,CAKI-1,72 nM
same,GI50,HL-60(TB),59 nM
same,GI50,RXF 393,33 nM
same,GI50,[1],34 nM
same,GI50,COLO 205,51 nM
same,GI50,K562,44 nM
same,GI50,TK-10,20100 nM
same,GI50,RPMI-8226,241 nM
same,GI50,KM12,44 nM
same,GI50,NCI-H460,37 nM
same,GI50,[2],37 nM
same,GI50,[3],124 nM
same,GI50,SW-620,46 nM
same,GI50,[4],1260 nM
same,GI50,A498,25 nM
same,GI50,[5],68 nM
same,GI50,U-251,50 nM
same,GI50,[6],516 nM
same,GI50,SNB-19,89 nM
same,GI50,MDA-MB-435,27 nM
same,GI50,SF-268,2140 nM
same,GI50,[7],1350 nM
same,GI50,IGROV-1,379 nM
same,GI50,SN12C,715 nM
same,GI50,SF-295,42 nM
same,GI50,MDA-MB-231,299 nM
same,GI50,LOX IMVI,74 nM
same,GI50,NCI-H226,170 nM
same,GI50,BT-549,348 nM
same,GI50,786-0,85 nM
same,GI50,[8],148 nM
same,GI50,HCC 2998,119 nM
same,GI50,SK-OV-3,56 nM
same,GI50,M14,52 nM
same,GI50,NCI-H23,101 nM
same,GI50,HT-29,38 nM
same,GI50,SF-539,71 nM
same,GI50,MCF7,36 nM
same,GI50,[9],59 nM
same,GI50,[10],54 nM
same,GI50,MOLT-4,198 nM
same,GI50,SK-MEL-5,36 nM
same,GI50,DU-145,153 nM
